Screening data: PubChem, The Scripps Research Institute Molecular Screening Center
MsrA inh = bovine MsrA enzyme inhibitors, primary screen, biochemical, absorbance, HTS; purified bovine MsrA, absorbance read-out; 0.75% of 360,000 active; inhibition, % at 15.5 µM; Methionine sulfoxide reductase A (Bos taurus); AID 651718, 2012; in the data active = inhibition above about 4.5%
MsrA act = bovine MsrA enzyme activators, primary screen, biochemical, absorbance, HTS | purified bovine MsrA, absorbance read-out | activation, % at 10.6 µM | 0.3% of 360,000 active | Methionine sulfoxide reductase A (Bos taurus); in the data active = activation above about 7.5%
TbMetRS inhib = T. brucei MetRS inhibitors, primary screen, biochemical, luminescence; methionyl-tRNA synthetase (Trypanosoma brucei brucei); purified T. brucei MetRS, ATP depletion, Kinase-Glo luminescence; inhibition, % at 11.9 µM; 0.4% of 360,000 active;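 active = inhibition above a per-plate cutoff of the control wells' mean inhibition plus 3 SD, cut at about 5.5% in these data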
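Test system – parasite MetRS enzyme · Reagent – substrates ATP, L-methionine and bulk Escherichia coli tRNA · Doses – 11.9 µM compound single dose, 0.9% DMSO · Times – 15 min enzyme-compound preincubation, 2 h reaction, 10 min detection, 25 °C · Signal – Kinase-Glo luminescence, ATP depletion format · Controls – DMSO-only wells as low control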
procasp3 activ = activators of human procaspase-3 D3A mutant, primary screen, biochemical, absorbance, PC-3 D3A mutant, single concentration. Caspase-3 (Homo sapiens), P42574. 0.11% of 330,000 active. activation, % at 8.5 µM. recombinant procaspase-3 D3A, Ac-DEVD-pNA absorbance 405 nm;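 active = activation above the mean of all tested compounds plus 3 SD, cut at about 21% in these data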
Target sequence (P42574 whole entry D9A/D28A/D175A): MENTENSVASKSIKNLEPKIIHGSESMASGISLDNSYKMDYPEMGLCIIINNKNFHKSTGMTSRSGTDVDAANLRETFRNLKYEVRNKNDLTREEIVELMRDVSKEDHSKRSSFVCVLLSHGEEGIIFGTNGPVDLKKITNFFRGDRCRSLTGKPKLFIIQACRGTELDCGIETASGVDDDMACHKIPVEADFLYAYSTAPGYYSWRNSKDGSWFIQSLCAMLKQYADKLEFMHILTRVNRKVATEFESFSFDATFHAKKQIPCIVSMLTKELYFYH
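material = Procaspase-3 D3A mutant | probe or stimulus = Ac-DEVD-pNA | compound = single dose, 8.5 µM nominal compound, 0.8% DMSO | timing = 1 h preincubation, 2 h reaction | measured by = 405 nm absorbance of p-nitroaniline, reads at 0 and 120 min | benchmarks = DMSO-only low control, 5 µM PC-3 D3A high control | repeats = singlicate, each compound tested once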
procasp7 counter = procaspase-7 activators, primary screen, counter-screen for procaspase-3 activator project, biochemical, absorbance, HTS, human. AID 463210, 2010. activation, % at 8.5 µM. 0.093% of 330,000 active. recombinant procaspase-7, Ac-DEVD-pNA absorbance 405 nm; D23A/D198A/D206A triple mutant, cannot self-cleave; scale: DMSO 0, 5 µM enzyme 100. Caspase-7 (Homo sapiens), P55210;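 active = percent activation above the screen-wide mean plus 3 SD, cut at about 25% in these data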
Target sequence (P55210 whole entry D23A/D198A/D206A): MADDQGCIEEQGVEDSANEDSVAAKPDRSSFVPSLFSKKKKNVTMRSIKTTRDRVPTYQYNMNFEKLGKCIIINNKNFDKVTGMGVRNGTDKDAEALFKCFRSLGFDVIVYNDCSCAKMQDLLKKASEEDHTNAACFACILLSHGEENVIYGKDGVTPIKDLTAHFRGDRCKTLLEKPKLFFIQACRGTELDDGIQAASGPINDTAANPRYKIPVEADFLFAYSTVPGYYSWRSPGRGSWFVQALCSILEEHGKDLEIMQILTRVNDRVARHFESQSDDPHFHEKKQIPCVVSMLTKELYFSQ
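System: Procaspase-7 triple mutant (PC-7 D3A); measure: % activation from two-timepoint absorbance difference, scaled to controls; times: 1 h compound preincubation, 2 h substrate cleavage, 25 °C; also added: Ac-DEVD-pNA substrate, 400 µM as added; measured by: Epi-absorbance of released pNA at 405 nm, two timepoints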
procasp7 triplic = procaspase-7 activators, counter-screen for procaspase-3 activator project, biochemical, absorbance, triplicate, human | activation, % at 8.5 µM | recombinant procaspase-7, Ac-DEVD-pNA absorbance; asp23/198/206-to-Ala mutant, cannot self-cleave | 210 tested, under 10 active | shares compounds with procasp3 activ;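 active = mean activation above a set limit taken from an earlier procaspase-7 screen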
procasp3 conf = activators of human procaspase-3 D3A mutant, confirmation, biochemical, absorbance, PC-3 D3A mutant, triplicate; shares compounds with procasp3 activ; recombinant PC-3 D3A, Ac-DEVD-pNA absorbance 405 nm; 100% is higher-enzyme control; activation, % at 8.5 µM; 10% of 210 active; AID 488954, 2010;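 active = mean activation above a set limit carried over from the earlier primary screen, cut at about 22% in these data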
PC3 dual counter = procaspase-3 activators, counter-screen for dual procaspase-3/7 activator project, biochemical, absorbance, PC-3 D3A mutant, human. activation, % at 8.5 µM. recombinant PC-3 D3A, Ac-DEVD-pNA absorbance 405 nm; aspartates 9, 28, 175 changed to alanine; 100% = enzyme control. 290 tested, under 10 active. shares compounds with procasp7 counter;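 active = mean percent activation across triplicates above a set limit taken from the earlier primary procaspase-3 screen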
PC7 dual conf = activation of procaspase-7 enzyme – biochemical, absorbance, human, dual procaspase-3/-7 activator project, confirmation; recombinant procaspase-7, Ac-DEVD-pNA absorbance 405 nm; D23A/D198A/D206A mutant that cannot self-cleave; activation, % at 8.5 µM; 290 tested, under 10 active; shares compounds with procasp7 counter;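 active = mean activation above a set limit carried over from the earlier primary screen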
MsrA act confirm = bovine MsrA activators, retest, confirmation, biochemical, absorbance, HTS. shares compounds with MsrA act. purified bovine MsrA, absorbance read-out. activation, % at 10.6 µM. 12% of 1,000 active. AID 602270, 2012; in the data active = activation above about 4%;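 also: enzyme coupled to thioredoxin and thioredoxin reductase with NADPH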
TbMetRS confirm = T. brucei MetRS inhibitors, confirmation, biochemical, luminescence | shares compounds with TbMetRS inhib | inhibition, % at 11.9 µM | 93% of 1,400 active | T. brucei MetRS enzyme, luminescence (ATP depletion); in the data active = inhibition above about 7%
Jurkat cytotox = Jurkat T cell cytotoxicity, cytotoxicity control for T. brucei MetRS inhibitor project, luminescence, high throughput | shares compounds with TbMetRS inhib | Jurkat cells viability, ATP luminescence | 12% of 1,400 active | inhibition, % at 8.3 µM; in the data active = inhibition above about 15%
Tb MetRS inh FP = T. brucei MetRS inhibitors, orthogonal assay for T. brucei MetRS inhibitor project, biochemical, fluorescence polarization | shares compounds with TbMetRS inhib | purified T. brucei MetRS | inhibition, % at 11.9 µM | 44% of 1,400 active; in the data active = inhibition above about 17%
Large screens that a line does not name were inactive (follow-up assays come after a bar, where shown). Compounds with a hit are over-represented: about 1.5% of the library has one in this group of screens.

OC1CN2CCC(O)C2C(O)C1O (configuration not stated)	none (no result: MsrA act, TbMetRS inhib, procasp3 activ, procasp7 counter)
c1ccc(Cc2cnc(N3CCNCC3)nc2)cc1	none (no result: MsrA act, TbMetRS inhib, procasp3 activ, procasp7 counter)
CCC(C)OC(=O)c1c(N)n(Cc2cccs2)c2nc3ccccc3nc12 (configuration not stated)	procasp3 activ 22.5 | procasp7 triplic inactive | procasp3 conf inactive
COc1ccc(-c2nc3ccc(C(=O)N4CCC5(CC4)OCCO5)cc3nc2-c2ccc(OC)cc2)cc1	procasp3 activ 29.8, procasp7 counter 51.8 | PC3 dual counter inactive | PC7 dual conf inactive
O=c1[nH]c(=O)n(Cc2ccc(F)cc2)c(O)c1C=NCCCn1ccnc1	none
NC(Cc1ccc(O)cc1)C(=O)NN=Cc1ccc(N(CCCl)CCCl)cc1 (configuration not stated)	MsrA inh 7.7 (no result: procasp3 activ, procasp7 counter)
COC(=O)C1C(c2ccccc2)CC2CCC1N2C (configuration not stated)	none (no result: MsrA act, TbMetRS inhib, procasp3 activ, procasp7 counter)
OCC[n+]1c2ccccc2nc2ccc(N3CCOCC3)cc21	MsrA inh 5.8, MsrA act 21.4 | MsrA act confirm 10.4
O=c1[nH]c(=S)n(Cc2ccc(F)cc2)c(O)c1C=NCCCn1ccnc1	MsrA inh 4.5
O=C(O)c1ccc(N=Cc2c(O)[nH]c(=O)[nH]c2=O)cc1	MsrA inh 4.6
c1ccc(CCN2CCC3CCNC3C2)cc1 (configuration not stated)	none (no result: MsrA act, TbMetRS inhib, procasp3 activ, procasp7 counter)
C/C=C(\C)C(=O)N[C@@H](c1ccccc1)[C@@H](O)C(=O)O[C@H]1C[C@@]2(O)[C@@H](OC(=O)c3ccccc3)C3[C@](C)(C(=O)[C@H](OC(C)=O)C(=C1C)C2(C)C)[C@H](O)C[C@H]1OC[C@@]31OC(C)=O (some centres not stated)	MsrA act 10.2 | MsrA act confirm inactive
O=C(CCc1ccccc1)N1Cc2cc(N3CCOCC3)ccc2-n2nncc2C1	none (no result: procasp3 activ, procasp7 counter)
CNC(=S)N1CCn2cccc2C1c1cccnc1 (configuration not stated)	MsrA act 19.9 | MsrA act confirm inactive
CCCNc1oc(-c2cccc3ccccc23)nc1C#N	procasp3 activ 33.0, procasp7 counter 32.1 | PC3 dual counter inactive | PC7 dual conf inactive
O=C(NCCN1CCC2(CC1)C(=O)NCN2c1ccccc1)c1ccc(F)c(F)c1	none (no result: MsrA act, TbMetRS inhib, procasp3 activ, procasp7 counter)
CN1CCc2cc(O)cc3c2[C@H]1Cc1ccc(O)c(O)c1-3	none
CN1CCc2cc3c(c4c2C1Cc1ccccc1-4)OCO3 (configuration not stated)	MsrA act 47.9
O=P(C(c1ccc2c(c1)OCO2)N1CCOCC1)(N1CCOCC1)N1CCOCC1 (configuration not stated)	MsrA act 13.1 | MsrA act confirm inactive
O=C(NCCN1CCC2(CC1)C(=O)NCN2c1ccccc1)c1cccnc1Cl	none (no result: MsrA act, TbMetRS inhib, procasp3 activ, procasp7 counter)
CCN(CC)c1ccc(/C=C2/C(=O)NC(=O)N(CC3CCCO3)C2=O)cc1 (configuration not stated)	MsrA inh 5.2
CCC(C)NC(=O)c1c(N)n(CC2CCCO2)c2nc3ccccc3nc12 (configuration not stated)	none
O=C1C2CC=CCC2C(=O)N1SC(Cl)(Cl)Cl (configuration not stated)	none (no result: MsrA act, TbMetRS inhib, procasp3 activ, procasp7 counter)
COc1ccccc1-n1c(/C=C/c2ccc(O)cc2)nc2ccccc2c1=O	MsrA inh 4.6
CCC(C)NC(=O)c1c(N)n(Cc2ccc3c(c2)OCO3)c2nc3ccccc3nc12 (configuration not stated)	TbMetRS inhib 6.3, procasp3 activ 69.8 | procasp7 triplic inactive | procasp3 conf inactive | TbMetRS confirm inactive | Jurkat cytotox inactive | Tb MetRS inh FP inactive
CC(C)CCNC(=O)c1c(N)n(CC2CCCO2)c2nc3ccccc3nc12 (configuration not stated)	procasp3 activ 24.7 | procasp7 triplic inactive | procasp3 conf inactive
O=P(C(Cl)Cl)(N1CCOCC1)N1CCOCC1	none
O=c1[nH]sc2cc(F)ccc12	MsrA act 11.8 (no result: procasp3 activ, procasp7 counter) | MsrA act confirm 10.3
COc1ccc(-n2c(C)nc3cc(C(=O)N4CCC5(CC4)OCCO5)ccc32)cc1	none
N#Cc1ccc2nc(-c3ccc(CN4CCC(n5nnc6ccccc65)CC4)cc3)c(-c3ccccc3)nc2c1	none (no result: MsrA act, TbMetRS inhib, procasp3 activ, procasp7 counter)
N[C@@H](Cc1ccc(N(CCCl)CCCl)cc1)C(=O)O	none
